T cruzi growth-1: inhibitors of T. cruzi proliferation; 77,000 tested, 5.9% active; T. cruzi beta-gal in NIH3T3, GalScreen luminescence, 90 h; inhibition, % at 8.34 µM; AID 624255;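 active = mean inhibition above about 93%, with at least 55% of replicates each passing it, limit read from the data, passing the limit was not always enough; inconclusive = only one of those two conditions holds; inactive = neither condition holds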
Pf Dd2 inh: inhibitors of Plasmodium falciparum Dd2 growth; AID 1159554; P. falciparum Dd2 growth, SYBR Green, 72 h; stronger effect = lower value; 94,000 tested, 2.3% active; activity change, % at 10 µM; in the data active = activity change below about -80%; inconclusive = no clear call, values can overlap the other calls
GASC1 inh: inhibitors of human demethylase GASC-1 KDM4C; 96,000 tested, 0.15% active; GST-KDM4C 2-372, H3K9me3 peptide, LANCE TR-FRET; inhibition, % at 12.5 µM; Q9H3R0;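 active = mean replicate inhibition above about 25%, with at least 55% of replicates also reaching it, limit read from the data, passing the limit was not always enough; inconclusive = only one of those two conditions met; inactive = neither condition met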
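System: N-terminal GST-fused human GASC-1 (KDM4C) fragment, residues 2-372; amount: enzyme final amount 10 nM; incubation: reaction 30 min RT, detection step 1 h RT; medium: HEPES buffer, pH 7.5, plus ascorbate; technique: LANCE TR-FRET, Eu antibody, ULight-streptavidin, EDTA, ex 340 nm, em 618/671 nm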
IDH1 mut inh: inhibitors of human IDH1 R132H; IDH1 R132H reductase, diaphorase/resazurin fluorescence, 60 min; inhibition, % at 10 µM; 70,000 tested, 0.18% active; in the data active = inhibition above about 34%; inconclusive = no clear call, values can overlap the other calls; inactive = below about 11%;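 also: 0% = DMSO and 100% = no enzyme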
Target sequence (O75874 whole entry R132H): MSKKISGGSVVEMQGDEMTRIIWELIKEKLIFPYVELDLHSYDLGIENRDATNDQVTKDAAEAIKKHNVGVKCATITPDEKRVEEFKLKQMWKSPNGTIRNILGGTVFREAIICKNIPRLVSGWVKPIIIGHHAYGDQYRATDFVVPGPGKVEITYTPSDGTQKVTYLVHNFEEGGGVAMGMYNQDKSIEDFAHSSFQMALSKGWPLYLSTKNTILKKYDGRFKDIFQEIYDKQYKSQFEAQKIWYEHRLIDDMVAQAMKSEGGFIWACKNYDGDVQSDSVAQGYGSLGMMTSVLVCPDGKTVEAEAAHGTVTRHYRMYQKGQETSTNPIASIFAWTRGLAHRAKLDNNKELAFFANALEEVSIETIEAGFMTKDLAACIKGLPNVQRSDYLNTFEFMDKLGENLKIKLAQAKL
T cruzi growth-2: Trypanosoma cruzi proliferation inhibition. shares compounds with T cruzi growth-1. T. cruzi beta-gal in NIH3T3, GalScreen luminescence, 90 h. inhibition, % at 8.35 µM. 5,600 tested, 72% active;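 active = mean replicate inhibition above about 95% and at least 55% of replicates individually reaching it, limit read from the data; inconclusive = only one of the two criteria is met; inactive = neither criterion is met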
T cruzi growth-3: blocks T. cruzi growth in NIH3T3 host cells | shares compounds with T cruzi growth-1 | T. cruzi beta-gal in NIH3T3, GalScreen luminescence, 90 h | inhibition, % at 2.09 µM | 5,600 tested, 21% active;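 active = mean inhibition above about 95%, with at least 55% of replicates also reaching it, limit read from the data; inconclusive = meets just one of the two conditions; inactive = meets neither condition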;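 also: plate controls were neutral control median for no effect and positive control median for full effect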
3T3 cytotox: cytotoxicity in mouse NIH/3T3 fibroblasts | shares compounds with T cruzi growth-1 | NIH/3T3 viability, CellTiter-Glo ATP luminescence, 90 h | cytotoxicity (signal decrease), % at 8.35 µM | 5,600 tested, 14% active | AID 651742;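 active = mean signal decrease across replicates above about 35% based on untreated-well scatter, with enough replicates individually passing, limit read from the data; inconclusive = no rule stated though some were filed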;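 also: 0% = median of neutral control wells and 100% = median of positive control wells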
NIH3T3 tox 2: NIH/3T3 (mouse) viability loss; shares compounds with T cruzi growth-1; NIH/3T3 viability, CellTiter-Glo ATP luminescence, 90 h; inhibition, % at 24.9 µM; 5,600 tested, 56% active; AID 651744;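 active = mean loss of cell viability signal at or above a set limit, and enough replicates individually reaching it; inconclusive = meets only the mean limit or only the replicate share; inactive = meets neither condition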;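 also: 0% = median of neutral control wells and 100% = median of positive control wells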
An asterisk follows results filed as active; ? = inconclusive; nt = not tested or not shown. Rows were chosen to be rich in hits. Some 5.8% of all compounds tested hit in one or more screens of this group.

SMILES	T cruzi growth-1	Pf Dd2 inh	GASC1 inh	IDH1 mut inh	T cruzi growth-2	T cruzi growth-3	3T3 cytotox	NIH3T3 tox 2
CC(C)NC(=O)Nc1cccc2c1O[C@@H](CN(C)Cc1ccc(C(=O)Nc3ccccc3N)cc1)[C@@H](C)CN([C@@H](C)CO)C2=O	nt	-20	1	0	nt	nt	nt	nt
CCC(=O)N1CCCCN2[C@H](CO)[C@H](c3ccc(C#CCOC)cc3)[C@H]2C1	64	-14	-1	nt	nt	nt	nt	nt
CO[C@H]1C[C@@H]2CC[C@@H](C)[C@@](O)(O2)C(=O)C(=O)N2CCCC[C@H]2C(=O)O[C@H]([C@H](C)C[C@@H]2CC[C@@H](O)[C@H](OC)C2)CC(=O)[C@H](C)/C=C(\C)[C@@H](O)[C@@H](OC)C(=O)[C@H](C)C[C@H](C)/C=C/C=C/C=C\1C	nt	nt	nt	0	nt	nt	nt	nt
COc1ccc(CNC(=O)c2cc3c(c(-c4cccc(-c5cccc(C#N)c5)c4)n2)[C@@H](CCO)N([S@](=O)C(C)(C)C)C3)cc1	?	-73	-7	0	107*	100*	19	45*
C[C@@H]1CCCCO[C@H](CN(C)CC2CCCCC2)[C@@H](C)CN([C@H](C)CO)C(=O)c2cc(NC(=O)Nc3ccc4c(c3)OCO4)ccc2O1	97*	-67	15	nt	109*	112*	12	83*
Cc1ccc(S(=O)(=O)N(C)C[C@@H]2OCCCC[C@H](C)Oc3ccc(NC(=O)Nc4ccc5c(c4)OCO5)cc3C(=O)N([C@H](C)CO)C[C@H]2C)cc1	nt	-75	-1	4	nt	nt	nt	nt
CCN1[C@@H]2c3ccc(-c4ccccc4)c(=O)n3C[C@H]1[C@H](CO)[C@H]2C(=O)Nc1ccccc1	99*	11	0	nt	62	1	8	13
N#C[C@@H]1N[C@H](CO)[C@@H]1c1ccc(C#CC2CCCC2)cc1	34	29	2	nt	nt	nt	nt	nt
C[C@H]1CN([C@@H](C)CO)C(=O)Cc2cc(NC(=O)Nc3ccc4c(c3)OCO4)ccc2O[C@H]1CN(C)CC1CCCCC1	36	8	2	3	nt	nt	nt	nt
CNS(=O)(=O)c1ccc(NC(=O)c2cc(-c3cccnc3)nc3ccc(Br)cc23)cc1	nt	nt	nt	0	nt	nt	nt	nt
COC(=O)CCCCCCC(=O)N/N=C/c1c(O)ccc2ccccc12	nt	nt	nt	0	nt	nt	nt	nt
COc1cc([N+](=O)[O-])ccc1NC(=S)NCc1cn(-c2ccccc2)nc1-c1ccccc1	nt	nt	nt	0	nt	nt	nt	nt
CCCCCCCCCCCCCCCC(=O)C1C(=O)OC(CO)C1=O (centres undefined)	nt	nt	nt	6	nt	nt	nt	nt
COc1cccc(S(=O)(=O)N(C)C[C@H]2Oc3ncc(C#CC(C)C)cc3C(=O)N([C@H](C)CO)C[C@@H]2C)c1	65	-72	0	-1	nt	nt	nt	nt
COc1ccc(NC(=O)CSc2nnc3n4ncnc4c4c5c(sc4n23)COC(C)(C)C5)cc1	nt	nt	nt	0	nt	nt	nt	nt
C[C@@H]1CN([C@H](C)CO)S(=O)(=O)c2ccc(C3=CCCC3)cc2O[C@@H]1CN(C)Cc1ccccc1	109*	20	5	-1	100*	55	16	107*
N#C[C@@H]1N[C@H](CO)[C@@H]1c1ccc(C#Cc2ccccc2F)cc1	79	7	-1	nt	nt	nt	nt	nt
N#C[C@H]1[C@H](c2ccc(-c3cccc(F)c3)cc2)[C@@H](CO)N1S(=O)(=O)c1cccc(F)c1	98*	-8	-2	nt	105*	59	41*	104*
COc1ccccc1C#Cc1ccc2c(c1)O[C@H](CN(C)Cc1cncnc1)[C@@H](C)CN([C@H](C)CO)S2(=O)=O	92	-45	1	nt	nt	nt	nt	nt
C[C@@H]1CCCCO[C@H](CN(C)Cc2ccc3c(c2)OCO3)[C@H](C)CN([C@H](C)CO)C(=O)c2cc(NC(=O)NC3CCCCC3)ccc2O1	107*	nt	-1	nt	108*	91	3	104*
O=C(Cn1nnc2ccccc21)OCc1ccccc1Cl	nt	nt	nt	0	nt	nt	nt	nt
O=C(Nc1cccc(F)c1)N1CCCCN2[C@H](C1)[C@@H](c1ccc(-c3ccncc3)cc1)[C@@H]2CO	111*	-37	-2	nt	111*	70	-19	7
C[C@@H]1CCCCO[C@@H](CN(C)S(=O)(=O)c2cccs2)[C@H](C)CN([C@H](C)CO)C(=O)c2cc(NC(=O)NC3CCCCC3)ccc2O1	118*	?	-4	nt	106*	36	2	-3
C[C@@H]1CN([C@H](C)CO)C(=O)c2cc(/C=C/c3ccccc3)cnc2O[C@H]1CN(C)S(=O)(=O)c1ccccc1F	109*	-40	0	0	113*	59	-3	24*
O=S(=O)(Cc1ccccc1)N1CCCCN2[C@H](C1)[C@@H](c1ccc(-c3cncnc3)cc1)[C@@H]2CO	?	-10	1	nt	96*	17	8	17
SMILES	T cruzi growth-1	Pf Dd2 inh	GASC1 inh	IDH1 mut inh	T cruzi growth-2	T cruzi growth-3	3T3 cytotox	NIH3T3 tox 2
Cc1ccc(S(=O)(=O)N(C)C[C@H]2OCCCC[C@H](C)Oc3ccc(NS(=O)(=O)c4ccc(Cl)cc4)cc3C(=O)N([C@@H](C)CO)C[C@H]2C)cc1	?	-64	0	0	104*	108*	-37	-16
CC(C)NC(=O)N1CCCCN2[C@@H](CO)[C@H](c3ccc(C#Cc4ccccc4F)cc3)[C@@H]2C1	113*	-16	-3	nt	96*	79	51*	104*
CN(C)CC(=O)N1[C@H](C(=O)NC2CCC2)[C@@H](CO)[C@@H]2Cn3c(ccc(-c4cccc(F)c4)c3=O)[C@@H]21	35	7	3	nt	nt	nt	nt	nt
C[C@H](CO)N1C[C@H](C)[C@@H](CN(C)C(=O)Nc2ccc(C(F)(F)F)cc2)Oc2c(NC(=O)c3ccc(-c4nccs4)cc3)cccc2C1=O	71	12	16	nt	nt	nt	nt	nt
C[C@@H]1CCCCO[C@@H](CN(C)C(=O)c2ccccc2)[C@H](C)CN([C@H](C)CO)C(=O)c2cc(NC(=O)Nc3ccc(C(F)(F)F)cc3)ccc2O1	?	-57	-1	nt	103*	117*	-7	9
CC(=O)Nc1ccc(S(=O)(=O)NC2(C(F)(F)F)C(=O)N(C3CCCCC3)C(C)=C2C(C)=O)cc1 (centres undefined)	nt	nt	nt	0	nt	nt	nt	nt
C[C@H]1CN([C@@H](C)CO)C(=O)c2cc(/C=C/c3ccccc3)cnc2O[C@@H]1CN(C)C(=O)C1CCC1	?	-70	-2	0	?	28	5	18
N#C[C@@H]1[C@@H](c2ccccc2)[C@H](CO)N1C(=O)Cc1ccccc1	100*	17	-2	nt	44	5	-22	-9
C[C@H](CO)N1C[C@H](C)[C@H](CN(C)S(=O)(=O)c2cccc(F)c2)Oc2ncc(C#Cc3ccc(C(F)(F)F)cc3)cc2C1=O	?	-79	0	-4	101*	109*	25	36*
CCn1c2ccccc2n2c(SCC(=O)Nc3ccc(C)cc3)nnc12	nt	nt	nt	0	nt	nt	nt	nt
COc1ccc(NC(=O)Nc2ccc3c(c2)C(=O)N([C@@H](C)CO)C[C@H](C)[C@H](CN(C)Cc2ccc4c(c2)OCO4)OCCCC[C@@H](C)O3)cc1	103*	-67	0	1	103*	54	0	8
